According to ChEMBL document CHEMBL1148384, “Design and synthesis of peptidomimetic protein farnesyltransferase inhibitors as anti-Trypanosoma brucei agents” (J Med Chem, 2004):

Legend:
[1] = system: Trypanosoma brucei rhodesiense; assay: Dose required to inhibit growth of Trypanosoma brucei rhodesiense; 0.14-0.8 uM; format: functional; settings: read-out: ED50 (the source's name)
Summary of the method: (§1)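 Bloodstream-form trypomastigotes of strain STIB 900 were grown in HMI-18 with nonessential amino acids, glucose and 15% heat-inactivated FCS at 37 °C, 5% CO2. Compounds were given as serial dilutions, in triplicate, from 1 × 10^4 cells/well. Cultures ran 72 h before Alamar Blue read-out, and ED50 was fitted.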

[2] = system: Trypanosoma brucei brucei; assay: Dose required to inhibit growth of Trypanosoma brucei; 0.5-5 uM; format: functional; settings: read-out: ED50
Summary of the method: (§2)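 Bloodstream-form strain 427 was grown in HMI-9 with 10% FBS at 37 °C, 5% CO2. Cells were seeded at 1 × 10^4 trypomastigotes/well in triplicate, with serial dilutions from 20 mM DMSO stocks. Growth was read with Alamar Blue at 48 h, pentamidine served as positive control, and ED50 was fitted from the curves.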

NIH3T3 [3] = assay: Effective dose against murine 3T3 fibroblasts cells; format: functional; settings: Mus musculus, read-out: ED50 (the source's name)
Summary of the method: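 Murine 3T3 fibroblasts were grown in RPMI 1640 with 10% FBS and held 72 h with compound at 37 °C, 5% CO2.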

[4] = system: protein farnesyltransferase (Trypanosoma brucei); assay: Inhibition of Trypanosoma brucei protein farnesyltransferase at 50 nM (0-14%)
[5] = system: Protein farnesyltransferase (Trypanosoma brucei); assay: Inhibition of Trypanosoma brucei protein farnesyltransferase at 50 nM (82-87%)
[6] = system: Trypanosoma brucei rhodesiense; assay: Dose required to inhibit growth of Trypanosoma brucei rhodesiense; 14->60 uM; format: functional; settings: read-out: ED50 (the source's name); summary of the method: as §1
[7] = system: Trypanosoma brucei brucei; assay: Effective dose required to inhibit the growth of Trypanosoma brucei; format: functional; settings: read-out: ED50 (the source's name); summary of the method: as §2
[8] = system: Trypanosoma brucei rhodesiense; assay: Effective dose required to inhibit the growth of Trypanosoma brucei rhodesiense; format: functional; settings: read-out: ED50 (the source's name); summary of the method: as §1
NIH3T3 [9] = assay: Dose required against murine 3T3 fibroblasts cells; 1-10 uM; format: functional; settings: Mus musculus, read-out: ED50 (the source's name)
[10] = system: protein farnesyltransferase (Trypanosoma brucei); assay: Inhibition of against Trypanosoma brucei protein farnesyltransferase at 50 nM concentration
[11] = system: Trypanosoma brucei rhodesiense; assay: Dose required to inhibit growth of Trypanosoma brucei rhodesiense; 0.38-0.92 uM; format: functional; settings: read-out: ED50; summary of the method: as §1
[12] = system: protein farnesyltransferase (Trypanosoma brucei); assay: Inhibition of Trypanosoma brucei protein farnesyltransferase at 50 nM (0-17%)
[13] = system: Trypanosoma brucei brucei; assay: Dose required to inhibit growth of Trypanosoma brucei; 1-5 uM; format: functional; settings: read-out: ED50; summary of the method: as §2
[14] = system: Trypanosoma brucei brucei; assay: Dose required to inhibit growth of Trypanosoma brucei; 1-10 uM; format: functional; settings: read-out: ED50 (the source's name); summary of the method: as §2

Structure (SMILES)	EC50 (NIH3T3 [3]) [µM]	EC50 [7] [µM]	EC50 [8] [µM]	inhibition [10] [%]	other results
COC(=O)[C@H](CCSC)NC(=O)c1ccc(NCc2cncn2Cc2ccc(C)cc2)cc1-c1ccccc1	> 10	–	–	–	EC50 [1]: ≤ 0.8 µM; EC50 [2]: ≤ 5 µM; inhibition [4]: ≤ 14%
CSCC[C@H](NC(=O)c1ccc(NCc2cncn2Cc2ccc([N+](=O)[O-])cc2)cc1-c1ccccc1)C(=O)O	> 10	> 10	–	–	inhibition [5]: 87%; EC50 [6]: > 60 µM
C=COC(=O)[C@H](CCSC)NC(=O)c1ccc(CNCc2c[nH]cn2)cc1-c1ccccc1C	–	0.01	0.009	4.9	EC50 (NIH3T3 [9]): > 10 µM
CSCC[C@H](NC(=O)c1ccc(NCc2cncn2Cc2ccc(C#N)cc2)cc1-c1ccccc1)C(=O)O	> 10	> 10	> 60	–	inhibition [5]: ≤ 87%
COC(=O)[C@H](CCSC)NC(=O)c1ccc(NCc2cncn2Cc2cccc(C)c2)cc1-c1ccccc1	> 10	–	–	–	EC50 [11]: ≤ 0.92 µM; inhibition [12]: ≤ 17%; EC50 [13]: ≤ 5 µM
CSCC[C@H](NC(=O)c1ccc(NCc2cn(CC3CCCCC3)cn2)cc1-c1ccccc1)C(=O)O	–	–	–	12	–
CC(C)NC(=O)c1ccc(NCc2cncn2Cc2ccc(C#N)cc2)cc1-c1ccccc1	> 10	> 10	5.3	8.4	–
N#Cc1ccc(Cn2cncc2CNc2ccc(C(=O)NCC3CCCCC3)c(-c3ccccc3)c2)cc1	> 10	–	3.2	18.6	EC50 [14]: > 10 µM
CSCC[C@H](NC(=O)c1ccc(CNCc2c[nH]cn2)cc1-c1ccccc1C)C(=O)OC(C)C	10	0.005	0.003	6.2	–
CSCC[C@H](NC(=O)c1ccc(NCc2cn(Cc3ccc(-c4ccccc4)cc3)cn2)cc1-c1ccccc1)C(=O)O	–	–	–	4.5	–
CCCCCn1cncc1CNc1ccc(C(=O)N[C@@H](CCSC)C(=O)O)c(-c2ccccc2)c1	–	–	–	80.6	–
COC(=O)[C@H](CCSC)NC(=O)c1ccc(NCc2cncn2Cc2cccc([N+](=O)[O-])c2)cc1-c1ccccc1	> 10	–	–	–	EC50 [11]: ≤ 0.92 µM; inhibition [12]: ≤ 17%; EC50 [13]: ≤ 5 µM
N#Cc1ccc(Cn2cncc2CNc2ccc(C(=O)Nc3cccc(C#N)c3)c(-c3ccccc3)c2)cc1	> 10	> 10	–	2.2	–
COC(=O)[C@H](CCSC)NC(=O)c1ccc(NCc2cncn2Cc2ccc([N+](=O)[O-])cc2)cc1-c1ccccc1	> 10	–	–	–	EC50 [1]: ≤ 0.8 µM; EC50 [2]: ≤ 5 µM; inhibition [4]: ≤ 14%
COC(=O)[C@H](CCSC)NC(=O)c1ccc(CNCc2c[nH]cn2)cc1-c1ccccc1C	25	0.025	0.0026	41	–
CSCC[C@H](NC(=O)c1ccc(CNCc2c[nH]cn2)cc1-c1ccccc1C)C(=O)OC1CCCCC1	–	0.03	0.018	4.5	EC50 (NIH3T3 [9]): > 10 µM
COC(=O)[C@H](CCSC)NC(=O)c1ccc(NCc2cncn2Cc2ccccc2C)cc1-c1ccccc1	> 10	–	–	0	EC50 [14]: ≤ 10 µM
CSCC[C@H](NC(=O)c1ccc(NCc2cncn2CC2CCCCC2)cc1-c1ccccc1)C(=O)O	–	–	–	69.8	–
COC(=O)[C@H](CCSC)NC(=O)c1ccc(NCc2cncn2Cc2ccccc2Cl)cc1-c1ccccc1	> 10	–	–	0	EC50 [14]: ≤ 10 µM
N#Cc1ccc(Cn2cncc2CNc2ccc(C(=O)Nc3cccc([N+](=O)[O-])c3)c(-c3ccccc3)c2)cc1	> 10	> 10	3	9.1	–

Structure (SMILES)	EC50 (NIH3T3 [3]) [µM]	EC50 [7] [µM]	EC50 [8] [µM]	inhibition [10] [%]	other results
CCCCC(CC)OC(=O)[C@H](CCSC)NC(=O)c1ccc(CNCc2c[nH]cn2)cc1-c1ccccc1C (stereo partly drawn)	–	0.02	0.02	15.2	EC50 (NIH3T3 [9]): > 10 µM
CSCC[C@H](NC(=O)c1ccc(NCc2cncn2Cc2ccc(Cl)cc2)cc1-c1ccccc1)C(=O)O	> 10	> 10	–	–	inhibition [5]: ≤ 87%; EC50 [6]: > 60 µM
CCOC(=O)[C@H](CCSC)NC(=O)c1ccc(CNCc2c[nH]cn2)cc1-c1ccccc1C	10	0.01	0.005	10.4	–
N#CCNC(=O)c1ccc(NCc2cncn2Cc2ccc(C#N)cc2)cc1-c1ccccc1	> 10	> 10	45	0	–
COC(=O)[C@H](CCSC)NC(=O)c1ccc(NCc2cncn2Cc2ccc(Cl)cc2)cc1-c1ccccc1	> 10	–	–	–	EC50 [1]: ≤ 0.8 µM; EC50 [2]: ≤ 5 µM; inhibition [4]: ≤ 14%
N#Cc1ccc(Cn2cncc2CNc2ccc(C(=O)NCc3ccccc3)c(-c3ccccc3)c2)cc1	> 10	10	8.2	1.2	–
CSCC[C@H](NC(=O)c1ccc(CNCc2[nH]cnc2C)cc1-c1ccccc1C)C(=O)O	> 10	> 10	–	68.5	–
COC(=O)[C@H](CCSC)NC(=O)c1ccc(NCc2cncn2Cc2cccc(Cl)c2)cc1-c1ccccc1	> 10	–	–	–	EC50 [11]: ≤ 0.92 µM; inhibition [12]: ≤ 17%; EC50 [13]: ≤ 5 µM
CCCCCn1cnc(CNc2ccc(C(=O)N[C@@H](CCSC)C(=O)O)c(-c3ccccc3)c2)c1	–	–	–	11.5	–
CSCNC(=O)c1ccc(NCc2cncn2Cc2ccc(C#N)cc2)cc1-c1ccccc1	> 10	> 10	3	17.1	–
COC(=O)[C@H](CCSC)NC(=O)c1ccc(NCc2cncn2Cc2ccc(C#N)cc2)cc1-c1ccccc1	> 10	–	–	–	EC50 [1]: ≤ 0.8 µM; EC50 [2]: ≤ 5 µM; inhibition [4]: ≤ 14%
CSCC[C@H](NC(=O)c1ccc(CNCc2c[nH]cn2)cc1-c1ccccc1C)C(=O)OCc1ccccc1	–	0.02	–	41.7	EC50 (NIH3T3 [9]): > 10 µM
CSCC[C@H](NC(=O)c1ccc(NC[C@@H](N)CS)cc1-c1ccccc1)C(=O)O	> 25	> 25	9.2	–	–
COC(=O)[C@H](CCSC)NC(=O)c1ccc(CN(Cc2c[nH]cn2)Cc2c[nH]cn2)cc1-c1ccccc1C	> 10	0.1	0.0015	66.2	–
CSCC[C@H](NC(=O)c1ccc(CN(Cc2c[nH]cn2)Cc2c[nH]cn2)cc1-c1ccccc1C)C(=O)O	> 10	–	0.9	–	EC50 [14]: > 10 µM
CSCC[C@H](NC(=O)c1ccc(NCc2cncn2Cc2ccc(C)cc2)cc1-c1ccccc1)C(=O)O	> 10	> 10	–	–	inhibition [5]: ≤ 87%; EC50 [6]: > 60 µM
COC(=O)[C@H](CCSC)NC(=O)c1ccc(NCc2cncn2Cc2ccccc2C#N)cc1-c1ccccc1	> 10	–	–	0	EC50 [14]: ≤ 10 µM
COC(=O)[C@H](CCSC)NC(=O)c1ccc(NCc2cncn2Cc2ccc(-c3ccccc3)cc2)cc1-c1ccccc1	> 10	–	–	–	EC50 [1]: > 0.14 µM; EC50 [2]: ≤ 5 µM; inhibition [4]: 14%
COC(=O)[C@H](CCSC)NC(=O)c1ccc(CNCc2cncn2Cc2ccc(C#N)cc2)cc1-c1ccccc1C	> 10	0.5	0.1	7	–
